Consider nine compounds from ChEMBL document CHEMBL1130381, “Synthesis and evaluation of trimetoquinol derivatives: novel thromboxane A2/prostaglandin H2 antagonists with diminished beta-adrenergic agonist activity” (J Med Chem, 1997).

Each structure is given as a SMILES string.

A word on the IC50: it is the concentration at which inhibition is half-maximal. What is called Ki is the dissociation constant of the complex between target and ligand, obtained from inhibition or displacement. A lower Ki goes with tighter binding.

Test [1] addresses T1, Thromboxane A2 receptor (Homo sapiens, UniProt P21731).
T1 sequence (P21731 whole entry): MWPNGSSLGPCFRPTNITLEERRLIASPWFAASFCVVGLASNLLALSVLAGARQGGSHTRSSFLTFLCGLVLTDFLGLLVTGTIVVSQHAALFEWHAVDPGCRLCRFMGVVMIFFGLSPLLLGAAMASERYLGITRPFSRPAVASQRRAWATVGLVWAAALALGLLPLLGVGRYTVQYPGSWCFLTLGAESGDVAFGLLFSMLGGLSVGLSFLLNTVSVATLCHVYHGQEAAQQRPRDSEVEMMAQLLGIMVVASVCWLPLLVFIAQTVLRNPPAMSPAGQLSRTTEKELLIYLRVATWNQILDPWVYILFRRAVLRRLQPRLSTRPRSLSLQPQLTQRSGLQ
Nature of the test: Inhibitory concentration against radioligand [3H]SQ-29,548 (5 nM) binding to TP receptors in human platelets.

The species entered for test [2] is Homo sapiens. Nature of the test: Potency ratio of human platelet aggregation. In kind it is functional.
The species named for test [3] is Homo sapiens. Nature of the test: Inhibitory activity against U-46,619-induced (1 uM) human platelet activation (aggregation). The class given is functional. The gist of the method: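 Human platelet-rich plasma from volunteers free of medication for at least 10 days, with aspirin (1 mM) to block endogenous prostaglandins. Drug and aspirin preincubated 1 min, then U46619 (0.3–1 μM, minimum concentration giving maximal aggregation) added. Turbidometric aggregation monitored for 4 min. IC50 read graphically from percent response versus log concentration plots, reported as pIC50.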

The species named for test [4] is Homo sapiens. Nature of the test: Inhibitory activity against U-46,619-induced (1 uM) human platelet activation (Serotonin secretion). In kind it is functional. In short, it runs like this: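 Aspirin (1 mM) plus drug for 1 min, then U46619 (0.3–1 μM). Supernatant counted by liquid scintillation. Percent secretion = (sample − unstimulated background cpm)/(total − background cpm) × 100. IC50 taken graphically from log concentration–response plots, given as pIC50.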

The target in test [5] is Beta-2 adrenergic receptor (Cavia porcellus) (UniProt Q8K4Z4).
For test [6], the target named is Beta-1 adrenergic receptor (Cavia porcellus) (UniProt B0FL73). As to conditions: Cardiac atrium.
Chain of Beta-1 adrenergic receptor (Cavia porcellus) (B0FL73 1-467): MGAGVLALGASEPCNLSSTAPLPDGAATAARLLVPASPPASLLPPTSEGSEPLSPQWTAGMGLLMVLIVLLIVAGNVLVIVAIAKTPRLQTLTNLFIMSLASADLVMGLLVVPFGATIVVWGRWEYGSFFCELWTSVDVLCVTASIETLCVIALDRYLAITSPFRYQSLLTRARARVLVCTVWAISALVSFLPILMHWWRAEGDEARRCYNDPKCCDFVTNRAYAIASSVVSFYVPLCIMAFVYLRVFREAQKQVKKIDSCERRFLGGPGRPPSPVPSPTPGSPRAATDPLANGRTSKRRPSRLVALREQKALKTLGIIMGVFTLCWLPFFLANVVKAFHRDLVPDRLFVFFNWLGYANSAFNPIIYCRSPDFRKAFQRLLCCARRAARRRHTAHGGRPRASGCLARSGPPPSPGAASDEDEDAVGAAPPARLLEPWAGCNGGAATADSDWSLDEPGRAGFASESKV

Chain of Beta-2 adrenergic receptor (Cavia porcellus) (Q8K4Z4 whole entry, looked up): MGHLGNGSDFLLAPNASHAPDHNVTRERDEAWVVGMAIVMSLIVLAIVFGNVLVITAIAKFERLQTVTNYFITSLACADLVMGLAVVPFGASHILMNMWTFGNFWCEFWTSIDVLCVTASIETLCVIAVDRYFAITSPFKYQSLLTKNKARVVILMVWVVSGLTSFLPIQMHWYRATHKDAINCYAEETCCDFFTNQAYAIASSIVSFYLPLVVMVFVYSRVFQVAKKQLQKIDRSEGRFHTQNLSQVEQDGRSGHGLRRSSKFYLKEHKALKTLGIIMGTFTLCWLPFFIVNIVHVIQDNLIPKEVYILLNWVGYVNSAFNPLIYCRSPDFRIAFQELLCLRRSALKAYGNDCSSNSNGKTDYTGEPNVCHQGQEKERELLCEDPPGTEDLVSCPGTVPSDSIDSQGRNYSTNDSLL

In test [1], `COc1cc(N=C2NCCc3cc(O)c(O)cc32)cc(OC)c1OC` had an IC50 of 275 µM and a Ki of 120 µM.
Consider `COc1cc(NC2=NCCc3cc(O)c(O)cc32)cc(OC)c1OC`, for which the Potency ratio in test [2] amounted to 0.00575. Also, the IC50 in test [3] is 200 µM; in test [4], 204 µM. In addition, the pD2 in test [5] was 3.95.
For `O=[N+]([O-])c1ccc(CC2NCCc3cc(O)c(O)cc32)cc1` (configuration not stated), the results for the IC50 in test [3], in test [1] and in test [4] were 44.7 µM, 25.1 µM and 60.3 µM, respectively. The same compound showed an inhibitory constant (Ki) in test [1] of 9.55 µM. Further, the pD2 in test [5] came out at 7.49; in test [6], 7.26.
Consider `COc1cc(CC2c3cc(O)c(O)cc3CCN2CCc2ccccc2)cc(OC)c1OC` (configuration not stated), for which the Potency ratio in test [2] is given as 0.0302. Besides, the 50% inhibitory concentration (IC50) was 38 µM in test [3], 41.7 µM in test [1] and 34.7 µM in test [4]. In test [1], this compound gave a Ki of 16.2 µM. Also, the pD2 in test [5] was 4.64; in test [6], 4.62.
On to `COc1cc(C[C@@H]2NCCc3cc(O)c(O)cc32)cc(OC)c1OC` [TRETOQUINOL], for which the IC50 was 1.15 µM in test [3] and 1.32 µM in test [4]. For the same compound, the figures for the pD2 in test [5] and in test [6] were 7.26 and 7.36, respectively.
For the compound `Nc1ccc(CC2NCCc3cc(O)c(O)cc32)cc1` (configuration not stated), the figures for the IC50 in test [3], in test [1] and in test [4] were 129 µM, 89.1 µM and 145 µM, respectively. This compound had an inhibition constant (Ki) in test [1] of 34.7 µM. In addition, the pD2 in test [5] came out at 6.75; in test [6] it was 6.21.
Regarding `O=[N+]([O-])c1cc(CC2NCCc3cc(O)c(O)cc32)ccc1O` (configuration not stated), the half-inhibitory concentration (IC50) in test [3] is 1.26 µM; in test [1], 0.871 µM; in test [4], 1.12 µM. The Ki in test [1] was 0.339 µM. Also, the pD2 in test [5] turned out to be 6.55; in test [6], 5.91.
Take `COc1cc(CC2NCCc3cc(O)c(O)cc32)cc(I)c1OC` (configuration not stated): the Potency ratio in test [2] is on record as 1.12.
As for `COc1cc(CC2c3cc(O)c(O)cc3CCN2Cc2ccccc2)cc(OC)c1OC` (configuration not stated), in test [2], the Potency ratio is on record as 0.0331.
